# High-throughput results deposited in PubChem BioAssay by several laboratories.
# PLK1 PBD inh: Plk1 (human) PBD binding inhibition; Plk1 PBD phosphopeptide binding, fluorescence polarization; actives 0.13% (n = 97,000); inhibition, %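 (tested at about 20 µM)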; in the data active means inhibition above about 34%, passing the limit was not always enough
# Pyk2 oligo antag: antagonists of human Pyk2 oligomerization; Q14289; Q293 cells, Pyk2 FERM NanoBiT luminescence; hits give low values; z-score (the deposit names both 25 µM and 10 µM); actives 0.83% (n = 99,000);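 active means Z-score of -3 or lower, scaled per plate to the spread of control and sample wells; inactive means z-score above -3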;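 further: negative z-score means lost luminescence so less FERM oligomerization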
# Target sequence (Q14289 whole entry, looked up): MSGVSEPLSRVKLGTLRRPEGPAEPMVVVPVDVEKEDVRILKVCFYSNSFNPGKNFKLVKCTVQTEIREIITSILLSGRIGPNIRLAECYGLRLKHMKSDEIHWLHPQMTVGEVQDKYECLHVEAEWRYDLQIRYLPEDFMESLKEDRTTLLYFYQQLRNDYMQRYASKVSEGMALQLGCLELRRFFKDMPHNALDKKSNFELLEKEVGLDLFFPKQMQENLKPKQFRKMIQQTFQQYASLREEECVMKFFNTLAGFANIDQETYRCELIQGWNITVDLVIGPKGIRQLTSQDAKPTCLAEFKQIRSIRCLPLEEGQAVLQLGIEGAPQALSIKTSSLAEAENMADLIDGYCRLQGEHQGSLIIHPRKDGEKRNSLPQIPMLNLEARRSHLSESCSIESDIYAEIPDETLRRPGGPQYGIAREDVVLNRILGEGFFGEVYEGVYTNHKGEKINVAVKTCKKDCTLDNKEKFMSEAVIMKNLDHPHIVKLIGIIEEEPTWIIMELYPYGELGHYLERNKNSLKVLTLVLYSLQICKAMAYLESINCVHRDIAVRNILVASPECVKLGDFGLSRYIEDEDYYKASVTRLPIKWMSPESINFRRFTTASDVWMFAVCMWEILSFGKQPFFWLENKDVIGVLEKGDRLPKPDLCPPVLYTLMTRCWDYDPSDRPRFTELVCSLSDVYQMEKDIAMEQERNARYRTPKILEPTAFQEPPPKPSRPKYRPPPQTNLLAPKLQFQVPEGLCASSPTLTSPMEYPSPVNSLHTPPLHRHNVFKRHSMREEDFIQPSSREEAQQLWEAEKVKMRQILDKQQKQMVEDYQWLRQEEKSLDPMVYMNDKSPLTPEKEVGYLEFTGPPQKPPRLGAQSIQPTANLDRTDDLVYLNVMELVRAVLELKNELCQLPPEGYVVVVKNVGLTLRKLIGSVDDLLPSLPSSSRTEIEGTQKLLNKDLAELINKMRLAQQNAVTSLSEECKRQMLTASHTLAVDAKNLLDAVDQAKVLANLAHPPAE
# HIV Rev-RRE inh: HIV Rev-RRE protein-RNA interaction inhibition. inhibition, % at 8 µM. Rev peptide-RRE RNA binding, FRET. actives 0.79% (n = 97,000). P05866;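 active means inhibition above the screen-wide mean plus 3 SD, cut at about 35% in these data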;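 further: 0% = median DMSO wells and 100% = median Neomycin B control wells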
#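 Test system – labelled RRE RNA duplex and labelled Rev peptide · Signal – fluorescein-to-Cy5 FRET, 480 nm excitation · Evaluation – % inhibition of FRET ratio versus controls · Benchmarks – DMSO low control, neomycin B high control · Incubation – 5 min RNA-compound premix plus 15 min binding step, 25 °C · Medium – HEPES pH 7.5 salt buffer with EDTA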
# PLK1 kinase inh: PLK1 (human) kinase inhibition | AID 619 | recombinant PLK1 kinase, TR-FRET peptide phosphorylation | inhibition, % at 10 µM | actives 0.53% (n = 97,000);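 active means inhibition of 50% or more in the single-concentration screen; inactive means inhibition below 50%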;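 further: 0% = DMSO max control and 100% = H-89 dihydrochloride min control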
# Cav3 T inh: inhibitors of human Cav3.2 T-type calcium channel; O95180; Cav3.2-expressing cells, Fluo-4 calcium fluorescence FDSS; hits give low values; B-score at 10 µM; actives 4% (n = 100,000); AID 449739;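 active means single-dose well whose peak fluorescence ratio is a statistical outlier from its plate by either plate-standardised score or position-corrected B-score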
# FAK inh: blocks human focal adhesion kinase activity; Q05397; biochemical FAK kinase activity assay; inhibition, %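 (tested at 7 µM)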; actives 0.84% (n = 97,000); in the data active means inhibition above about 19%;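 further: 0% = DMSO and 100% = reference compound high control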
# * = called active by the depositor; . = not tested or not shown; [ ] = remark or other dose. Most compounds without a hit are left out; they make up all but 5.8% or so of the library.
SMILES,PLK1 PBD inh,Pyk2 oligo antag,HIV Rev-RRE inh,PLK1 kinase inh,Cav3 T inh,FAK inh
Cc1oc(C)c2c(=O)ccc3c(c12)OC(N)=C(C#N)C3c1ccccc1Cl (stereo unspecified),-155,1.8,97*[fluorescence artefact?],-3,-2.2,5
CCCCCCC1/C(=N/O)CCC1C(=O)OC (stereo unspecified),-6,0.71,5,-15,-1.2,0
COc1ccc(CCNC(=O)C2CCN(c3ccc(N4CCOCC4)nn3)CC2)c(OC)c1,-5,.,-1,6,1.8,-3
O=C(CSc1nccn1-c1cccc(Cl)c1)Nc1ccc2c(c1)OCCO2,-3,.,6,-3,-3.7*,1
N=C1/C(=C/c2cccs2)C(=O)N=C2SN=C(SCc3ccccc3)N12,-13,-1.4,4,-3,-7.7*,-4
O=C(NCCc1ccc(Cl)cc1)C1CCN(S(=O)(=O)N2CCC3(CC2)OCCO3)CC1,-1,3.2,1,-4,-0.49,-7
O=C(Nc1ccccc1-c1ccccc1)c1ccc(Br)o1,18,-0.91,9,1,-3.9*,3
Cc1ccc(C)c2[nH]c(=O)c(CN(CC3CCCO3)C(=O)NC3CCCCC3)cc12 (stereo unspecified),.,-0.59,.,.,-0.87,.
Cc1ccsc1/C=N/NC(=O)CSCc1ccc(Cl)cc1,-2,-0.62,12,-12,-5.2*,-2
Cc1cccc(Cc2cnc(NC(=O)c3ccc(C)o3)s2)c1,31,-0.42,6,-13,-6*,4
COCCN(C(=O)COc1ccc(Cl)cc1)c1nnc(-c2cccnc2)s1,-12,0.4,11,-25,-0.41,0
O=c1c(-c2ccc(O)cc2)coc2cc(OC3OC(CO)C(O)C(O)C3O)ccc12 (stereo unspecified),.,.,.,.,-0.096,.
COCCOc1nc2c(c(=O)n(C)c(=O)n2C)n1Cc1cccc(OC)c1,-7,0.18,4,-11,0.14,1
CCCc1nc(SCC(=O)Nc2ccc(N3CCOCC3)cc2)c2ccccc2n1,12,-0.32,-2,-6,-0.0098,10
CCOC(=O)C(C)n1cnc2c(nnn2Cc2ccc(C)cc2)c1=O (stereo unspecified),4,1.3,9,-11,0.088,0
COc1cccc(-n2c(SCC(=O)Nc3nccs3)nnc2-c2ccoc2C)c1,-7,-1.8,12,4,-4*,0
COc1ccc(NC(C)=O)cc1NC(=O)CSc1nc2ncccc2[nH]1,27,0.01,-1,-15,0.93,-2
COc1cccc(C(=O)OCCN2CCCCC2)c1,-6,-0.49,4,-7,-9.4*,0
O=C(CCCOc1ccccc1)N1CCN(c2ccc(F)cc2)CC1,-25,1,12,-7,-7.8*,9
O=C(CSCc1cccc(CSCC(=O)Nc2ccc3ccccc3c2)n1)Nc1ccc2ccccc2c1,-6,-0.92,8,-11,.,8
COc1ccc2nc(NC(=O)C3CCN(S(=O)(=O)c4cccc5nsnc45)CC3)sc2c1,-28,-3.4*,0,-1,-0.39,7
CCCCOC(=O)N/N=C/C=C/c1ccccc1,.,0.21,.,.,.,.
COc1ccccc1N1CCN(C(=O)C(Sc2ccccc2)c2ccccc2)CC1 (stereo unspecified),8,-0.78,2,-9,-4.6*,-2
CCO[C@H]1OC(C(=O)N2CCN(Cc3ccc4c(c3)OCO4)CC2)=C[C@@H](c2ccc(C(F)(F)F)cc2)[C@@H]1CCCO,.,.,.,.,-2.1,.
COc1ccc(OCc2nnc(SCC(=O)N3CCCc4ccccc43)n2-c2ccc(C)cc2)cc1,-1,-2.1,10,-10,-8.2*,-1
O=C(COC(=O)CC12CC3CC(CC(C3)C1)C2)Nc1ncc(Cl)cc1Cl,16,-0.67,5,-11,-5.9*,-1
CC(C)CC(C(=O)Nc1oc(-c2ccco2)c(-c2ccco2)c1C#N)N1C(=O)c2ccccc2C1=O (stereo unspecified),-2,-0.59,15,-10,-1.2,-3
CC1(C)Oc2ccc3ccc(=O)oc3c2/C(=C/NCCN/C=C2\C(=O)C(C)(C)Oc3ccc4ccc(=O)oc4c32)C1=O,-21,.,2,-2,.,3
N#C/C(=C/c1ccc(N2CCCCCC2)o1)c1ccc(F)cc1,-133,0.41,73*,-26,-6.1*,-2
CC1=CC2=C(OC1N(C)C)c1cccc3cccc(c13)C2=O (stereo unspecified),3,-0.57,48*,0,-1.3,2
